# Screens from PubChem BioAssay.
# This is a sample that favours compounds with a hit; in the whole collection about 2.7% have one here.
# SIRT5 inh – blocks human SIRT5 desuccinylation of peptide; 330,000 compounds, 1.1% hits; inhibition, % at 15 µM; Purified SirT5, succinyl-peptide AMC, trypsin-coupled fluorescence; in the data active means inhibition above about 15%; inconclusive means no clear call, values can overlap the other calls
# S100A4 MyoIIA – S100A4-myosin IIA interaction inhibition; S100A4/TAMRA-MyoIIA peptide fluorescence polarization; 360,000 compounds, 0.14% hits; inhibition, % at 10.7 µM; P26447; AID 652163;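 active means mean inhibition of at least 70% across replicates, with every replicate also reaching that level; inconclusive means mean inhibition reaches 70% but some replicates fall short; inactive means mean inhibition below 70%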
#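 Material: S100A4 monomer protein / Buffer or medium: 50 mM HEPES pH 7.2, 10 mM CaCl2, 100 mM KCl / Times: 5 min incubation before reading / Benchmarks: neutral control DMSO, positive control TFP / Reagent: labelled myosin peptide probe, 5 nM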
# DENV2 CPE – protects cells from dengue virus 2 cytopathic effect; DENV2-infected cells, cytopathic effect rescue, plate reader; CPE inhibition, % at 9.99 µM; 350,000 compounds, 1.7% hits; AID 651640; in the data active means CPE inhibition above about 20%, passing the limit was not always enough; inconclusive means no clear call, values can overlap the other calls; tested in BHK-21 cells;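 further: 0% = median of neutral control wells and 100% = median of positive control wells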
# MLL AF4-AF9 inh – MLL-AF4/AF9 protein interaction inhibition. P42568. AlphaScreen, biotin-AF4 peptide binding to FLAG-AF9. inhibition, % at 10 µM. 350,000 compounds, 0.47% hits;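 active means every replicate reaching a set inhibition limit, whatever the replicate mean, cut at about 25% in these data; inconclusive means mean inhibition reaches that limit but some replicates miss it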;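 further: 0% = plate neutral control median and 100% = total signal loss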
# Target sequence (P42568 whole entry, looked up): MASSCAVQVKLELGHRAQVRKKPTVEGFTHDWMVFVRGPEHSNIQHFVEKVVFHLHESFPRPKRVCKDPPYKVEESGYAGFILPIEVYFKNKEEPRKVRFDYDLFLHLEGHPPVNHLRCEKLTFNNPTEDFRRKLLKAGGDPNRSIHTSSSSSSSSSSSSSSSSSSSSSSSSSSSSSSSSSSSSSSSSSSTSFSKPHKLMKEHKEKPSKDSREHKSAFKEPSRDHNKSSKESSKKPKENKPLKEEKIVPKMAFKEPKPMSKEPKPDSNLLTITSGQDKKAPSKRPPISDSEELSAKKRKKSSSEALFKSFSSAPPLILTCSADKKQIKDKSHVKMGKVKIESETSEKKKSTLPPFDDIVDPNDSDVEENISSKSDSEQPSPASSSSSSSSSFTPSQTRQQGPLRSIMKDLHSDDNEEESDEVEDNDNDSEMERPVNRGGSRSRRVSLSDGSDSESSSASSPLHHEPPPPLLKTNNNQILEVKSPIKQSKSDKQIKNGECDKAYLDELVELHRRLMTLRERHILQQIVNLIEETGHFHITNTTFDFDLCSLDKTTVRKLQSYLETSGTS
# CaV13 ICDI inh – Disruptors of the CACNA1D IQ motif to Ca2+-dependent inactivation inhibitor domain association, primary screening, Förster resonance energy transfer in intact living …. HEK cells, CFP/YFP FRET ICDI-IQ, plate reader, 10 min; percent FRET-ratio fall versus neutral wells. inhibition, % at 12.3 µM. 340,000 compounds, 0.098% hits;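 active means mean replicate inhibition of at least 30% and at least 1% of replicates passing that level; inconclusive means only one of the two criteria is met; inactive means neither criterion is met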;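 further: 0% = median of the neutral control wells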
# * hit, by the source's call; ? = inconclusive; · = no result shown; ! = a repeat was not active.
SMILES,SIRT5 inh,S100A4 MyoIIA,DENV2 CPE,MLL AF4-AF9 inh,CaV13 ICDI inh
COc1ccc(CCN2CCC(CN3C(=S)NC[C@@H]3Cc3ccccc3)CC2)cc1OC,0.5,-13.1,93.3*,19.7,-4.1
COc1ccc(-c2ccc([C@@H]3[C@H](CO)N4CCCCN(C(=O)NC(C)C)C[C@@H]34)cc2)cc1,0.3,-0.6,63.9*,0.4,·
Cc1ccc(S(=O)(=O)N(C)C[C@@H]2Oc3ccc(NC(=O)Nc4c(C)noc4C)cc3C(=O)N([C@H](C)CO)C[C@@H]2C)cc1,15.6*,-6.8,-2.9,-13.8,·
C/C(=N/NC(=O)CCC(=O)Nc1cccc(Cl)c1)c1ccc(C)cc1,·,-3.2,27.6*,3.9,-4.7
CCN1C(=O)[C@H]2[C@@H](c3ccc(OC)cc3)N3C(=O)CN(Cc4ccccc4)C(=O)[C@@]3(C)[C@H]2C1=O,0.9,7.8,-2.9,-0.8,-8.7
COc1cccc(-c2cnc3c(c2)C(=O)N([C@@H](C)CO)C[C@H](C)[C@@H](CN(C)C(=O)CC2CC2)O3)c1,-2.7,17.8,0.3,-1.4,·
C[C@@H]1CN([C@@H](C)CO)C(=O)c2cc(/C=C/c3ccccc3)cnc2O[C@H]1CN(C)C(=O)NC1CCCCC1,7.9,1.4,0.2,7.0,·
Cc1cc(C)n2nc(C(=O)Nc3ccc(S(=O)(=O)N4CCCC4)cc3)nc2n1,-4.2,-4.9,-1.4,2.5,-3.0
O=C(Nc1ccc(F)cc1F)c1c(C(F)(F)F)ccnc1Oc1ccccc1,-3.6,-3.2,4.6,-0.3,-20.2
CCN(CC)c1ccc(CNc2ccc(Br)cn2)cc1,·,·,·,·,-0.7
O=C1CN(S(=O)(=O)c2ccccc2)C[C@@H]2[C@H](c3ccc(C#Cc4ccccc4)cc3)[C@H](CO)N12,25.3*,-24.8,2.8,-2.2,·
COc1ccc(-c2nc3cc(C)ccn3c2NCC2CCCO2)cc1OC (configuration not stated),·,·,·,·,-3.6
CC(C)Cc1ccc(C(C)C(N)=NCCc2ccccc2)cc1 (configuration not stated),-5.2,5.2,33.4*,4.6,-4.3
CN1C(=O)c2cc(NC(=O)c3ccccc3)ccc2OC[C@H]2O[C@H](CC(=O)NC3CCCC3)CC[C@@H]21,-1.5,-6.9,1.8,-2.0,·
CCc1ccc(O)c(CNCCNCc2cc(CC)ccc2O)c1,·,-3.9,72.8*,11.1,-3.3
COc1ccc(N2CCN(c3nc(=S)n(-c4ccccc4)c(C)c3C(C)=O)CC2)cc1,·,-7.0,·,·,-10.0
CC(C)COC(=O)N(C)C[C@@H]1OCc2ccccc2-c2ccccc2C(=O)N([C@@H](C)CO)C[C@@H]1C,5.1,1.1,-2.4,-5.5,·
C[C@@H]1CN([C@@H](C)CO)C(=O)c2cc(C#CCc3ccccc3)cnc2O[C@@H]1CN(C)CC1CC1,2.3,120.9*,3.8,3.7,·
C[C@@H]1CN([C@H](C)CO)C(=O)c2cccc(NC(=O)C3CCCCC3)c2O[C@@H]1CN(C)Cc1ccc(Oc2ccccc2)cc1,4.3,143.0*,1.7,6.8,·
CCC(=O)Nc1ccc2c(c1)C(=O)N(C)C[C@H](OC)[C@@H](C)CN(C(=O)c1ccccn1)[C@@H](C)CO2,1.5,14.9,·,26.2*,·
O=C(C[C@@H]1CC[C@H]2[C@@H](COC[C@H](O)CN2CCC(F)(F)F)O1)N1CCC(Cc2ccccc2)CC1,17.0*,-18.7,7.4,-0.8,·
Cc1noc(C)c1NC(=O)N(C)C[C@@H]1Oc2c(NC(=O)C3CCOCC3)cccc2C(=O)N([C@H](C)CO)C[C@@H]1C,-3.4,2.5,2.4,-1.3,·
O=C(C1CCC1)N1CC(=O)N2[C@H](CO)[C@H](c3ccc(Br)cc3)[C@H]2C1,-3.4,3.5,-7.6,-1.9,·
COCC(=O)N(C)C[C@H]1Oc2ncc(C#Cc3ccc(OC)cc3)cc2C(=O)N([C@@H](C)CO)C[C@H]1C,-7.0,-3.7,5.1,-1.5,·
